Test results as given in ChEMBL document CHEMBL2146476, “Discovery of selective glucocorticoid receptor modulator MK-5932” (Bioorg Med Chem, 2011).
Calls of active or inactive are those of the source. The rule behind the calls is not given here.

Columns and labels:
[1] = target: T1, Glucocorticoid receptor (Homo sapiens) (UniProt P04150); assay: Transactivation activity at GR-mediated modulation of MMTV promoter activity in human A549 cells transfected with luciferase gene linked to MMTV promoter after 16 hrs by luciferase reporter gene assay relative to dexamethasone; assay type: cell-based
T1 sequence (whole entry): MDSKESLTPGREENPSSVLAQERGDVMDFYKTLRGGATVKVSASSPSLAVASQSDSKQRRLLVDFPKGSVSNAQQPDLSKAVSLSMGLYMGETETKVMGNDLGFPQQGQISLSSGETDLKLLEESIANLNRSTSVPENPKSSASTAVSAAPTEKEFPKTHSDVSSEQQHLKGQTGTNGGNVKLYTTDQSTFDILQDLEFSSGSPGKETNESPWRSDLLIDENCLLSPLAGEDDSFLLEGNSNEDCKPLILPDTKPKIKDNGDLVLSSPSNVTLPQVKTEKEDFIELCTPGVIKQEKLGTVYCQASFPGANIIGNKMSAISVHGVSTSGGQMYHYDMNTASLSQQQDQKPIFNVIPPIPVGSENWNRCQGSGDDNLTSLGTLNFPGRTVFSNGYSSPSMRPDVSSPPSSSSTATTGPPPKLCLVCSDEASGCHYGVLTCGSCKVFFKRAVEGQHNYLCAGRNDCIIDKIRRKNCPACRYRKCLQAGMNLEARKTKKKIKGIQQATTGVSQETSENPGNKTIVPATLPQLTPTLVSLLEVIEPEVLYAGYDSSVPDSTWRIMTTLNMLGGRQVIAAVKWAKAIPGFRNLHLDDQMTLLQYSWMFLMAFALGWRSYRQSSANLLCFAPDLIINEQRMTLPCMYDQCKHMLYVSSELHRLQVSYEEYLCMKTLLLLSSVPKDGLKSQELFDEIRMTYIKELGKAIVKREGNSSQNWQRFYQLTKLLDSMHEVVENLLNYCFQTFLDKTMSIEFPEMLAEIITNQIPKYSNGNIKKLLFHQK
Outline: (§1)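 HeLa or A549 cells transiently transfected with a luciferase reporter under the MMTV promoter (two GREs), in 10% charcoal-stripped FBS. Compound exposure 16 h, then luciferase measured. Activity expressed as percent of the span between DMSO and dexamethasone controls. Mean of at least three runs.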

[2] = Drug uptake in oxazolone-induced Sprague-Dawley rat chronic dermatitis model at 15 mg/kg, po; assay type: ADME, organism-based; design: dose 15 mg/kg, route oral; conditions: in vivo, read-out: Drug uptake
Outline: (§2)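 Exposure measured in female Sprague-Dawley rats in the oxazolone chronic dermatitis model: sensitization Day 0, ear challenge Days 7 and 9, daily oral dosing for 7 d from Day 7. Exposure expressed as µM h. Blood collected ~4-5 h after last dose.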

[3] = target: T1, Glucocorticoid receptor (Homo sapiens); assay: Transrepression activity at glucocorticoid receptor in human LPS and TPA-stimulated U937 cells assessed as effect on glucocorticoid-induced TNFalpha repression by beta lactamase reporter gene assay; assay type: cell-based; conditions: U-937
Outline: (§3)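 U937 cells stably carrying a β-lactamase reporter driven by the human TNF-α promoter (-1083 to +182), in 5% charcoal-stripped FBS. Stimulated with 1 µg/mL LPS plus 50 ng/mL TPA, compound exposure 16 h. β-Lactamase read out. Activity expressed as percent of the span between DMSO and 100 nM dexamethasone controls. Mean of at least three runs.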

[4] = target: T1, Glucocorticoid receptor (Homo sapiens); assay: Transactivation activity at GR-mediated modulation of MMTV promoter activity in human A549 cells transfected with luciferase gene linked to MMTV promoter after 16 hrs by luciferase reporter gene assay; assay type: cell-based; outline: as §1
[5] = target: T1, Glucocorticoid receptor (Homo sapiens); assay: Transactivation activity at GR-mediated modulation of MMTV promoter activity in human HeLa cells transfected with luciferase gene linked to MMTV promoter after 16 hrs by luciferase reporter gene assay; assay type: cell-based; outline: as §1
[6] = target: T1, Glucocorticoid receptor (Homo sapiens); assay: Transrepression activity at glucocorticoid receptor in human LPS and TPA-stimulated U937 cells assessed as effect on glucocorticoid-induced TNFalpha repression by beta lactamase reporter gene assay relative to dexamethasone; assay type: cell-based; conditions: U-937; outline: as §3
Glucocorticoid receptor = target: T2, Glucocorticoid receptor (Homo sapiens, UniProt P04150); assay: Displacement of [3H]-dexamethasone from human full length GR expressed in insect Sf21 cells
T2 sequence (P04150 whole entry): T1 sequence (whole entry)
Outline: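 Human full-length GR expressed in insect cells, incubated with compound and 3H-dexamethasone overnight at 4 °C. Bound radioactivity quantified after filtration capture. Nonspecific binding defined with excess unlabelled dexamethasone. Mean of at least two runs.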

[7] = target: T1, Glucocorticoid receptor (Homo sapiens); assay: Transactivation activity at GR-mediated modulation of MMTV promoter activity in human HeLa cells transfected with luciferase gene linked to MMTV promoter after 16 hrs by luciferase reporter gene assay relative to dexamethasone; assay type: cell-based; outline: as §1
Rattus norvegicus [8] = assay: Drug metabolism in oxazolone-induced Sprague-Dawley rat chronic dermatitis model assessed as 2-fluoro-6-(2-((4aS,5R)-1-(4-fluorophenyl)-5-hydroxy-4a-methyl-1,4,4a,5,6,7-hexahydrocyclopenta[f]indazol-5-yl)ethyl)-N-(1-(hydroxymethyl)cyclopropyl)benzamide level at 15 mg/kg, po; conditions: in vivo
[9] = Drug uptake in oxazolone-induced Sprague-Dawley rat chronic dermatitis model at 25 mg/kg, po; assay type: ADME, organism-based; design: dose 25 mg/kg, route oral; conditions: in vivo, read-out: Drug uptake; outline: as §2
[10] = Drug uptake in oxazolone-induced Sprague-Dawley rat chronic dermatitis model at 5 mg/kg, po; assay type: ADME, organism-based; design: dose 5 mg/kg, route oral; conditions: in vivo, read-out: Drug uptake; outline: as §2
Rattus norvegicus [11] = assay: Antiinflammatory activity in oxazolone-induced Sprague-Dawley rat chronic dermatitis model at 0.3 to 60 mg/kg, po qd administered after 7 days of oxazolone sensitization measured after 4 to 5 hrs last post treatment on day 14; assay type: functional, organism-based
Outline: (§4)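 Intact 6-month-old female Sprague-Dawley rats sensitized with oxazolone on ventral abdomen on Day 0. One randomly selected ear challenged with oxazolone on Days 7 and 9, other ear given vehicle. Daily oral dosing for 7 d from Day 7, with 6-methylprednisolone or DEX as positive controls. Blood taken ~4-5 h after last dose for plasma insulin. Inflammation read as inter-ear thickness difference.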

Liver microsomes [12] = assay: Drug metabolism in human liver microsomes assessed as metabolite M3 level up to 50 mins by LC-MS analysis; assay type: ADME, Microsome
Liver microsomes [13] = assay: Drug metabolism in human liver microsomes assessed as metabolite M2 level up to 50 mins by LC-MS analysis; assay type: ADME, Microsome
Liver microsomes [14] = assay: Drug metabolism in human liver microsomes assessed as metabolite M1 level up to 50 mins by LC-MS analysis; assay type: ADME, Microsome
Liver microsomes [15] = assay: Drug metabolism in rat liver microsomes assessed as metabolite M1 level up to 50 mins by LC-MS analysis; assay type: ADME, Microsome
Rattus norvegicus [16] = assay: Toxicity in oxazolone-induced Sprague-Dawley rat chronic dermatitis model assessed as increase in plasma insulin level at 0.3 to 60 mg/kg, po qd administered after 7 days of oxazolone sensitization measured after 4 to 5 hrs last post treatment on day 14; assay type: organism-based; design: route oral; conditions: in vivo; outline: as §4
Liver microsomes [17] = assay: Drug metabolism in rat liver microsomes assessed as metabolite M2 level up to 50 mins by LC-MS analysis; assay type: ADME, Microsome
Liver microsomes [18] = assay: Drug metabolism in rat liver microsomes assessed as metabolite M3 level up to 50 mins by LC-MS analysis; assay type: ADME, Microsome
Rattus norvegicus [19] = assay: Toxicity in oxazolone-induced Sprague-Dawley rat chronic dermatitis model assessed as increase in plasma insulin level at 0.5 to 5 mg/kg, po qd administered after 7 days of oxazolone sensitization measured after 4 to 5 hrs last post treatment on day 14; assay type: organism-based; design: route oral; conditions: in vivo; outline: as §4
Rattus norvegicus [20] = assay: Antiinflammatory activity in oxazolone-induced Sprague-Dawley rat chronic dermatitis model at 0.5 to 5 mg/kg, po qd administered after 7 days of oxazolone sensitization measured after 4 to 5 hrs last post treatment on day 14; assay type: functional, organism-based; outline: as §4
[21] = Drug uptake in oxazolone-induced Sprague-Dawley rat chronic dermatitis model at 20 mg/kg, po; assay type: ADME, organism-based; design: dose 20 mg/kg, route oral; conditions: in vivo, read-out: Drug uptake; outline: as §2
Rattus norvegicus [22] = assay: Drug metabolism in oxazolone-induced Sprague-Dawley rat chronic dermatitis model assessed as 2-{2-[(4aS,5R)-1-(4-fluorophenyl)-5-hydroxy-4amethyl- 1,4,4a,5,6,7-hexahydrocyclopenta[f]indazol-5-yl]ethyl}benzamide level at 20 mg/kg, po; assay type: ADME, organism-based; design: dose 20 mg/kg, route oral; conditions: in vivo

Structure (SMILES) | Emax [1] | IP [3] | IP [4] | IP [5] | Emax [6] | Ki (Glucocorticoid receptor) | Emax [7] | other results
CC1(NC(=O)c2c(F)cccc2CC[C@]2(O)CCC3=Cc4c(cnn4-c4ccc(F)cc4)C[C@@]32C)CC1 | 41% | 20 nM | 32 nM | 27 nM | 81% | < 1 nM | 33% | AUC [2]: 64 µM·h; Drug metabolism (Rattus norvegicus [8]): 3.8 µM·h
C[C@]12Cc3cnn(-c4ccc(F)cc4)c3C=C1CC[C@@]2(O)CCc1ccc(F)cc1C(N)=O | 35% | 131 nM | 186 nM | 153 nM | 73% | 3 nM | 23% | Activity (Rattus norvegicus [11]): Active; Drug metabolism (Liver microsomes [12]): Active; Drug metabolism (Liver microsomes [13]): Active; Drug metabolism (Liver microsomes [14]): Active; Drug metabolism (Liver microsomes [15]): Active; Activity (Rattus norvegicus [16]): Non-toxic; Drug metabolism (Liver microsomes [17]): Active; Drug metabolism (Liver microsomes [18]): Not Active
CC(C)NC(=O)c1ccccc1CC[C@]1(O)CCC2=Cc3c(cnn3-c3ccc(F)cc3)C[C@@]21C | 48% | 170 nM | 60 nM | 83 nM | 62% | 4 nM | 30% | –
C[C@H]1C[C@@H]2[C@H]([C@@H](O)C[C@@]3(C)[C@H]2CC[C@]3(O)C(=O)CO)[C@@]2(C)C=CC(=O)C=C12 [METHYLPREDNISOLONE] | – | – | – | – | – | – | – | Activity (Rattus norvegicus [19]): Toxic; Activity (Rattus norvegicus [20]): Active

Further lines, with some results ahead:

Emax [1] | IP [3] | IP [4] | IP [5] | Emax [6] | Ki (Glucocorticoid receptor) | Emax [7] | Structure (SMILES) | other results
60% | 56 nM | 61 nM | 130 nM | 82% | 2 nM | 66% | C[C@]12Cc3cnn(-c4ccc(F)cc4)c3C=C1CC[C@@]2(O)CCc1ccccc1C(N)=O | AUC [9]: 199 µM·h; AUC [10]: 134 µM·h
23% | 246 nM | 212 nM | 108 nM | 79% | 10 nM | 14% | CC(C)(C)NC(=O)c1ccccc1CC[C@]1(O)CCC2=Cc3c(cnn3-c3ccc(F)cc3)C[C@@]21C | –
51% | 88 nM | 39 nM | 107 nM | 65% | 2 nM | 38% | CCNC(=O)c1ccccc1CC[C@]1(O)CCC2=Cc3c(cnn3-c3ccc(F)cc3)C[C@@]21C | AUC [21]: 75 µM·h; Drug metabolism (Rattus norvegicus [22]): 50 µM·h
